{"source": "ChEMBL document CHEMBL3627702", "about": "“Navigating CYP1A Induction and Arylhydrocarbon Receptor Agonism in Drug Discovery. A Case History with S1P1 Agonists” (J Med Chem, 2015)", "key": {"[1]": {"target": "T1, CYP1A2 (Homo sapiens, UniProt P05177)", "T1 sequence (P05177 whole entry)": "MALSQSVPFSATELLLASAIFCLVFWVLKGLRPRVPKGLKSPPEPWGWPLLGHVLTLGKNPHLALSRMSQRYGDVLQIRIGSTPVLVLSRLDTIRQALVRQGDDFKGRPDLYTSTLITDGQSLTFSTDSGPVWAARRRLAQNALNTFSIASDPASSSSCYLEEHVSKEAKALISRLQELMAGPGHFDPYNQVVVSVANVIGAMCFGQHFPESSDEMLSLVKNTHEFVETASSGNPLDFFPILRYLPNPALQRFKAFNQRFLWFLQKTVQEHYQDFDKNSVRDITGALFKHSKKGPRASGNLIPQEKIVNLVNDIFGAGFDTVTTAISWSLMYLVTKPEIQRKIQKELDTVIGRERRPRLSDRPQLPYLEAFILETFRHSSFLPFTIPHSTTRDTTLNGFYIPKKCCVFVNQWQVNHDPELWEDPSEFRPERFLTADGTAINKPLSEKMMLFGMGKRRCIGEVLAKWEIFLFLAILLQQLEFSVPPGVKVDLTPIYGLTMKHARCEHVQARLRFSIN", "experiment": "Induction of CYP1A2-mediated 7-ethoxyresorufin O-deethylase activity in human hepatocytes at 5 uM after 10 mins by fluorescence assay relative to control", "type": "ADME, cell-based, Hepatocyte", "details": "probe 7-ethoxyresorufin, read-out: FC", "procedure,_shortened": "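Human hepatocytes were treated for 48 h (re-dosed at 24 h), washed, then incubated with 0.5 μM ethoxyresorufin in serum-free medium for 10 min at 37 °C. Resorufin fluorescence read at Ex 530/Em 590 nm. Rate in fluorescence units/min expressed as fold over solvent control.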"}, "[2]": {"system": "CYP1A2", "experiment": "Induction of CYP1A2 mRNA expression in human hepatocytes at 10 uM relative to control", "type": "ADME, cell-based, Hepatocyte", "details": "read-out: FC"}, "[3]": {"system": "CYP1A2", "experiment": "Induction of CYP1A2 mRNA expression in rat hepatic microsomes at 30 mg/kg, po QD for 7 days relative to control", "type": "ADME, organism-based, Liver", "details": "read-out: FC", "procedure,_shortened": "(§1)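 Male rats dosed orally once daily for 7 days. Hepatic mRNA measured by Taqman and expressed as fold induction versus control animals.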"}, "[4]": {"system": "CYP1A1", "experiment": "Induction of CYP1A1 mRNA expression in rat hepatic microsomes at 30 mg/kg, po QD for 7 days relative to control", "type": "ADME, organism-based, Liver", "details": "read-out: FC", "procedure,_shortened": "as §1"}, "[5]": {"system": "CYP1A2", "experiment": "(§2) Induction of CYP1A2 mRNA expression in rat hepatocytes at 10 uM by Taqman analysis relative to control", "type": "ADME, cell-based, Hepatocyte", "details": "read-out: FC"}, "[6]": {"system": "CYP1A1", "experiment": "Induction of CYP1A1 mRNA expression in rat hepatocytes at 10 uM by Taqman analysis relative to control", "type": "ADME, cell-based, Hepatocyte", "details": "read-out: FC"}, "[7]": {"system": "Cynomolgus monkey", "experiment": "Induction of CYP1A2 gene expression in cynomolgus monkey liver at 30 mg/kg, po QD for 7 days by Taqman analysis", "type": "ADME, organism-based, Macaca fascicularis", "details": "in vivo, 168 h", "procedure,_shortened": "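Cynomolgus monkeys dosed orally at 30 mg/kg daily for 7 days. Liver CYP1A2 mRNA measured by Taqman analysis in treated animals versus vehicle-control animals.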"}, "[8]": {"system": "Cynomolgus monkey", "experiment": "Induction of CYP1A1 gene expression in cynomolgus monkey liver at 30 mg/kg, po QD for 7 days by Taqman analysis", "type": "ADME, organism-based, Macaca fascicularis", "details": "in vivo, 168 h", "procedure,_shortened": "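Cynomolgus monkeys were dosed orally at 30 mg/kg daily. Hepatic CYP1A1 mRNA from treated livers was measured by Taqman and compared with vehicle-control animals.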"}, "[9]": {"experiment": "Intrinsic clearance in cynomolgus monkey liver microsomes by LC-MS/MS analysis", "type": "ADME, Macaca fascicularis", "procedure,_shortened": "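Liver microsomes were prepared from control and treated cynomolgus monkeys by differential centrifugation (10 000g, then 105 000g). Compound incubated at 37 °C in 50 mM potassium phosphate pH 7.4 with an NADPH-generating system. Samples taken at 0–30 min, quenched with solvent containing internal standard, and analysed by LC–MS/MS to derive intrinsic clearance.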"}, "[10]": {"system": "Rattus norvegicus", "experiment": "Induction of Nqo1 gene expression in rat hepatic microsomes at 30 to 100 mg/kg, po QD for 7 days", "type": "organism-based, Liver", "details": "168 h"}, "[11]": {"system": "Rattus norvegicus", "experiment": "Induction of CYP1A2 gene expression in rat hepatic microsomes at 30 to 100 mg/kg, po QD for 7 days", "type": "ADME, organism-based, Liver", "details": "168 h"}, "[12]": {"system": "CYP1A1", "experiment": "Induction of CYP1A1 gene expression in rat hepatic microsomes at 30 to 100 mg/kg, po QD for 7 days", "type": "ADME, organism-based, Liver", "details": "read-out: FC"}, "[13]": {"system": "Rattus norvegicus", "experiment": "Induction of Ephx1 gene expression in rat hepatic microsomes at 30 to 100 mg/kg, po QD for 7 days", "type": "organism-based, Liver", "details": "168 h"}, "[14]": {"system": "Rattus norvegicus", "experiment": "Induction of CYP1A2 gene expression in po dosed rat hepatic microsomes administered po QD for 7 days", "type": "ADME, organism-based, Liver", "details": "168 h", "procedure,_shortened": "(§3)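 Rats dosed orally once daily for 7 days at 30–300 mg/kg/day, depending on compound. Hepatic AhR-panel gene mRNA (Cyp1a, Nqo1, Ephx1) measured and expressed as fold induction versus control animals.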"}, "[15]": {"system": "Rattus norvegicus", "experiment": "Induction of CYP1A1 gene expression in po dosed rat hepatic microsomes administered po QD for 7 days", "type": "ADME, organism-based, Liver", "details": "168 h", "procedure,_shortened": "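Rats received oral doses daily for 7 days: 30 and 100 mg/kg, or 30, 100 and 300 mg/kg, depending on compound. Hepatic CYP1A1 mRNA was expressed as fold induction versus control animals.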"}, "[16]": {"system": "Rattus norvegicus", "experiment": "Induction of Nqo1 gene expression in po dosed rat hepatic microsomes administered po QD for 7 days", "type": "organism-based, Liver", "details": "168 h", "procedure,_shortened": "as §3"}, "[17]": {"system": "Rattus norvegicus", "experiment": "Induction of Ephx1 gene expression in po dosed rat hepatic microsomes administered po QD for 7 days", "type": "organism-based, Liver", "details": "168 h", "procedure,_shortened": "as §3"}, "[18]": {"system": "CYP1A2", "experiment": "Induction of CYP1A2 mRNA expression in rat hepatic microsomes at 20 mg/kg, po QD for 4 days relative to control", "type": "ADME, organism-based, Liver", "details": "hepatic microsomes, read-out: FC", "procedure,_shortened": "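Male CD rats (226–325 g), n = 3, given test compound by oral gavage once daily for 4 days. Vehicle was 1% w/v methylcellulose aqueous suspension (3–6 mg/mL, 5 mL/kg); target dose 15–30 mg/kg. Liver from the left lateral lobe was put in RNALater, then TRIzol extraction and cDNA conversion; Cyp1a analysed on low-density arrays.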"}, "[19]": {"system": "CYP1A1", "experiment": "Induction of CYP1A1 mRNA expression in rat hepatic microsomes at 20 mg/kg, po QD for 4 days relative to control", "type": "ADME, organism-based, Liver", "details": "hepatic microsomes, read-out: FC", "procedure,_shortened": "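Male CD rats, n = 3, received the compound once daily by oral gavage for 4 days in 1% methylcellulose suspension at 5 mL/kg. At necropsy a left lateral liver lobe section was stored in RNALater on ice. Tissue was TRIzol-homogenized, RNA purified, DNased and converted to cDNA. Cyp1a1 was read on low density arrays and expressed relative to control.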"}, "[20]": {"system": "Hepatocyte", "experiment": "as §2", "type": "ADME, cell-based", "details": "10 µM"}}}
{"smiles": "CC(C)Oc1ccc(-c2nc(-c3cccc4c3cnn4CCC(=O)O)no2)cc1Cl", "values": [{"measurement": "fold induction at 10 min, 5 µM", "setting": "[1]", "value": 7.7}, {"measurement": "fold induction at 10 µM", "setting": "[2]", "value": 45}, {"measurement": "fold induction at 168 h", "setting": "[3]", "value": 2}, {"measurement": "fold induction at 168 h", "setting": "[4]", "value": 35}, {"measurement": "fold induction at 10 µM", "setting": "[5]", "value": "< 1"}, {"measurement": "fold induction at 10 µM", "setting": "[6]", "value": "< 1"}, {"measurement": "Activity", "setting": "[7]", "value": "Toxic"}, {"measurement": "Activity", "setting": "[8]", "value": "Toxic"}, {"measurement": "CLint scaled", "setting": "[9]", "value": 11, "unit": "mL/min/g"}, {"measurement": "Activity", "setting": "[10]", "value": "Toxic"}, {"measurement": "Activity", "setting": "[11]", "value": "Toxic"}, {"measurement": "fold induction at 168 h", "setting": "[12]", "value": 10000}, {"measurement": "Activity", "setting": "[13]", "value": "Toxic"}, {"measurement": "Activity", "setting": "[14]", "value": "Dose-dependent effect"}, {"measurement": "Activity", "setting": "[15]", "value": "Dose-dependent effect"}, {"measurement": "Activity", "setting": "[16]", "value": "Dose-dependent effect"}, {"measurement": "Activity", "setting": "[17]", "value": "Dose-dependent effect"}]}
{"smiles": "CC(C)Oc1ncc(-c2nc(-c3cccc4c3OCCNC4CCCC(=O)O)no2)cc1Cl", "note": "(stereo in doubt; 6)", "values": [{"measurement": "fold induction at 96 h", "setting": "[18]", "value": 2}, {"measurement": "fold induction at 96 h", "setting": "[19]", "value": 2}, {"measurement": "fold change (FC)", "setting": "[20]", "value": 19}, {"measurement": "fold induction at 10 µM", "setting": "[6]", "value": 43}]}
